Results from paper PMC9425296 (Journal of the American Chemical Society, 2022).
*1 amine or outer side, *2 acyl side, *3 side chain or, on linkers, in order; H or OH if unused. Where a SMILES comes first, the peptide text is derived from it. Bridges are numbered along the chain shown (N, C = ends). [ ]: non-standard residue; d: D form. X1 = O=C([C@@H]1C[C@H](SCc2cccc(C[*:3])c2)CN1[*:1])[*:2]

Key:
[1] = system: OVCAR8 cells (p62, LC3B, GABARAP); assay: Western blot of autophagy markers in OVCAR8 cells; type: cell-based; conditions: OVCAR8, 25 μM peptide plus 10 μM cisplatin, 48 h
[2] = system: five human paralogs in the GABARAP/LC3 family (GABARAP, GABARAP-L1, GABARAP-L2, LC3A, LC3B); assay: FP binding across human LC3/GABARAP paralogs; conditions: fluorescein-tagged peptide
Procedure, shortened: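 Fluorescence polarization with N-terminally fluorescein-labelled peptides titrated against each recombinant protein (GABARAP, GABARAP-L1, GABARAP-L2, LC3A, LC3B). Kd values come from the FP binding data. Results are the average and standard error of the mean of three or more independent trials.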

CC(C)C[C@H](NC(=O)[C@@H]1CSCc2cccc(c2)CS[C@H]2C[C@@H](C(=O)N[C@@H](Cc3ccc(O)cc3)C(=O)N[C@@H]([C@@H](C)O)C(=O)N[C@@H](Cc3c[nH]c4ccccc34)C(=O)N[C@@H](CCC(=O)O)C(=O)N1)N(C(=O)[C@H](C)NC(=O)[C@@H](N)CC(=O)O)C2)C(=O)N[C@@H](C)C(=O)N[C@@H](Cc1c[nH]c2ccccc12)C(=O)N1CCC[C@H]1C(N)=O [MP3-meta] (H-DA[X1]YTWECLAWP-NH2; thioether 3-8; N-terminus and C-terminus assumed)
LC3B-I level compared to cells treated with cisplatin alone [1]: increased LC3B-I
binding to GABARAP and GABARAPL1 (in words) [2]: low-to-mid nanomolar range
binding to GABARAP-L2, LC3A and LC3B (in words) [2]: mostly in the micromolar range
